Data from ChEMBL document CHEMBL1129267, “Aryl 1-but-3-ynyl-4-phenyl-1,2,3,6-tetrahydropyridines as potential antipsychotic agents: synthesis and structure-activity relationships” (J Med Chem, 1996).

Assays:
Monkey = experiment: Compound was tested for inhibition of conditioned avoidance after administering perorally(po) in squirrel monkeys; format: functional; settings: Cebidae, in Saimiri
Rattus norvegicus [1] = experiment: Percent decrease of the firing rate of rat substantia nigra DA neurons at a dose of 2.5 mg/kg ip; format: functional; settings: route intraperitoneal
D(2) dopamine receptor [2] = biological target: T1, D(2) dopamine receptor (Rattus norvegicus, UniProt P61169); experiment: Compound was evaluated for their affinity against dopamine receptor D2 by displacing [3H]-spiperone in rat striatal membrane; format: cell membranes, Striatum
Summary of the method: (§1)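 Rat striatal membranes; [³H]spiperone 0.2 nM final; nonspecific binding defined with (+)-butaclamol 1.0 µM final. Four to six concentrations, each run in triplicate; Ki obtained by nonlinear regression analysis.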

D(2) dopamine receptor [3] = biological target: T2, D(2) dopamine receptor (Homo sapiens, UniProt P14416); experiment: Compound was evaluated […] for Dopamine receptor D2 mitogenesis. [3H]thymidine incorporation in CHO p-5 cells expressing human D2 receptors.; format: organism-based
Summary of the method: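 CHO p-5 cells transfected with human D2L receptor are grown 2 days at 37 °C in medium with 10% calf serum, then rinsed and put in serum-free medium. Compound (in water) is added for 16-17 h, then [³H]thymidine (1 µCi/well) for 4 h. Cells are harvested and counted. Maximal effect is given as % of quinpirole (100%).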

Rattus norvegicus [4] = experiment: Compound was tested for the inhibition of locomotor activity (LMA)by administering orally in rat; format: functional; settings: po
Summary of the method: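 Rats dosed orally 1 h before a 30 min test in darkened cylindrical photobeam chambers. Percent inhibition of locomotor activity relative to vehicle-treated animals; ED50 derived from three to six doses, n = 6-18 animals/dose.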

[5] = biological target: T3, 5-hydroxytryptamine receptor 1A (Rattus norvegicus, UniProt P19327); experiment: (§2) Binding affinity against serotonin 5-hydroxytryptamine 1A receptor using radioligand [3H]8-OH-DPAT binding assay
T3 sequence (P19327 whole entry): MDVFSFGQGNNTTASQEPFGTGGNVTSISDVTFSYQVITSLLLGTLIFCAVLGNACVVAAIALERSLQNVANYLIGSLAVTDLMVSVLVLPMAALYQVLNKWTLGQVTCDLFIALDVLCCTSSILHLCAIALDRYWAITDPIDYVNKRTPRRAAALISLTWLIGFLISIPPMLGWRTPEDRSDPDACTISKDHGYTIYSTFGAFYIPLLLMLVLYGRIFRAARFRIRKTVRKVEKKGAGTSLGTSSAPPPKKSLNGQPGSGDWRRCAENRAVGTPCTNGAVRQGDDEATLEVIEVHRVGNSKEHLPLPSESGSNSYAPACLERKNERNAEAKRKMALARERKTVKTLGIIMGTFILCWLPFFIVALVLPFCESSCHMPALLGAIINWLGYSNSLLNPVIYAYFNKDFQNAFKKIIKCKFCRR
Summary of the method: (§3)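 Rat hippocampal membranes labelled with [³H]-8-OH-DPAT (0.4 nM final); nonspecific binding with 8-OH-DPAT (1 µM).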

D(2) dopamine receptor [6] = biological target: T1, D(2) dopamine receptor; experiment: Binding affinity against Dopamine receptor D2 in CHO-K1 cells using radioligand [3H]NPA binding assay; format: cell-based
[7] = biological target: T4, Adrenergic receptor alpha-1 (Rattus norvegicus, UniProt P15823+P23944+P43140); experiment: Binding affinity against Alpha-1 adrenergic receptor using radioligand [3H]prazosin binding assay.; format: protein assay
T4 sequence (P15823 whole entry): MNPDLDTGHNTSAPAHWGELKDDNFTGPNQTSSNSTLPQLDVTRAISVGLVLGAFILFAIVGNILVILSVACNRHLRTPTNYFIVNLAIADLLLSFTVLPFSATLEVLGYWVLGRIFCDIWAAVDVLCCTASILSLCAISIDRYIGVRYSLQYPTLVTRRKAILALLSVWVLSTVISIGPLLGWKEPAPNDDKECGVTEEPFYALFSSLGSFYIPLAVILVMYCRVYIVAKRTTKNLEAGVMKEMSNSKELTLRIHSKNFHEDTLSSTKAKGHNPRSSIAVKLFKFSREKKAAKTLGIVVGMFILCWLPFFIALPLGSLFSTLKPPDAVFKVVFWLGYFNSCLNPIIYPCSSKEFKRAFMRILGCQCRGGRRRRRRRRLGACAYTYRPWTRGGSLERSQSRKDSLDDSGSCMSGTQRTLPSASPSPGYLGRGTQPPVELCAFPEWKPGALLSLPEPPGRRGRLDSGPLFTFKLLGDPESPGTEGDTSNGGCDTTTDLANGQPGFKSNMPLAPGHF
T4 sequence (P23944 whole entry): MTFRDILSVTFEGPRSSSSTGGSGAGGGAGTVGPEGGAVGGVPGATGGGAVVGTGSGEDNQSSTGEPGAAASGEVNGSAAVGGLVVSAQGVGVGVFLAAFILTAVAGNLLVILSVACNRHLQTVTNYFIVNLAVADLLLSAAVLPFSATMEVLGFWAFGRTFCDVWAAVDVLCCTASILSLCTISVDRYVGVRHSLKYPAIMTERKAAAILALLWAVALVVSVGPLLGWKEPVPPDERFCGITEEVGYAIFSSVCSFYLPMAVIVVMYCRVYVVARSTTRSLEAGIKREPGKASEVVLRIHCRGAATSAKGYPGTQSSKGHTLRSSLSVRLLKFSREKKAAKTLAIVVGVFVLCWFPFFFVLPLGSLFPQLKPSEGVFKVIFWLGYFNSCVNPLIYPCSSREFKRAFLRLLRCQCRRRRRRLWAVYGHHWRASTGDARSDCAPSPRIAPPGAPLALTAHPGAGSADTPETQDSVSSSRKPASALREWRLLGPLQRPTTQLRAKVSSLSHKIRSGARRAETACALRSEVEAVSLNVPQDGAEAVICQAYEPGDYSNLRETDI
T4 sequence (P43140 whole entry): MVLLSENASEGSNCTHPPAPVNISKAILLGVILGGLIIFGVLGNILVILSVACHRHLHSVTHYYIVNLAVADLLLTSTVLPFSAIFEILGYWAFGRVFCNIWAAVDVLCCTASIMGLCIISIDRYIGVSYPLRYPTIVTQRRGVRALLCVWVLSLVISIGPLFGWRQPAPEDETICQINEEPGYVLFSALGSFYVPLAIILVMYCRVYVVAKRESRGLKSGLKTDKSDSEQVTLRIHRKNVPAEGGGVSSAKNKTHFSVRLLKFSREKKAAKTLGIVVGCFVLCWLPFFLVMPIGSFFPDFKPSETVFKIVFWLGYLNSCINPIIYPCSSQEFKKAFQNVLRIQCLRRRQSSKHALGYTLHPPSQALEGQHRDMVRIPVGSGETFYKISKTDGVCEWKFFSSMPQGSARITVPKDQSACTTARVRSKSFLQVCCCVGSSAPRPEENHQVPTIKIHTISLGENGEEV
Summary of the method: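 Inhibition of [³H]prazosin (0.1 nM final) binding in rat cortex membranes; phentolamine (10 µM final) defines nonspecific binding.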

D(1A) dopamine receptor [8] = biological target: T5, D(1A) dopamine receptor (Rattus norvegicus, UniProt P18901); experiment: Binding affinity against dopamine receptor D1 using radioligand ([3H]-SCH 23390) binding assay
D(4) dopamine receptor = biological target: T6, D(4) dopamine receptor (Homo sapiens, UniProt P21917); experiment: Binding affinity against human Dopamine receptor D4 in CHO-K1 cells using [3H]spiperone as radioligand; format: cell-based
T6 sequence (P21917 whole entry): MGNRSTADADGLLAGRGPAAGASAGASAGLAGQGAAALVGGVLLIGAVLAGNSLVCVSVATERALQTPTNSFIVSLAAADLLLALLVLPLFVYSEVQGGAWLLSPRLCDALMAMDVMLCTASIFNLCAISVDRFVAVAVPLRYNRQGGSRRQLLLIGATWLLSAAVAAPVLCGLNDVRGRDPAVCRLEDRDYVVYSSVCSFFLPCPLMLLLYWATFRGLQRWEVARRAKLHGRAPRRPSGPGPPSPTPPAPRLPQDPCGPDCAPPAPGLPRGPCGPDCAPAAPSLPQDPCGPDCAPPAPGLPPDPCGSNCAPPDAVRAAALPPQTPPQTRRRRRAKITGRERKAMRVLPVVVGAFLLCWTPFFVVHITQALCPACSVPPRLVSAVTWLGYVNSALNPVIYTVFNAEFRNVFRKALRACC
Summary of the method: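 Human D4.2 receptor expressed in CHO K1 cells; [³H]spiperone 0.2 nM final; nonspecific binding defined with haloperidol 1.0 µM final.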

D(2) dopamine receptor [9] = biological target: T1, D(2) dopamine receptor; experiment: Binding affinity at Dopamine receptor D2 in rat striatal membrane by [3H]spiperone displacement.; format: cell membranes, Striatum; summary of the method: as §1
D(2) dopamine receptor [10] = biological target: T2, D(2) dopamine receptor; experiment: […] Dopamine receptor D2 mitogenesis measured as [3H]thymidine incorporation in CHO p-5 cells expressing human D2 receptors
Summary of the method: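 CHO p-5 cells transfected with human D2L are grown 2 days at 37 °C in medium with 10% calf serum, rinsed, and switched to serum-free medium plus compound in water. After 16-17 h, [³H]thymidine (1 µCi/well) is added for 4 h; cells are harvested onto filters and counted.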

D(3) dopamine receptor = D(3) dopamine receptor (Homo sapiens, UniProt P35462); experiment: Binding affinity against human Dopamine receptor D3 in CHO-K1 cells using [3H]spiperone as radioligand; format: cell-based
Rattus norvegicus [11] = experiment: In vivo inhibition of locomotor activity in the rat following p.o. administration.; format: functional; settings: po
Mus musculus [12] = experiment: (§4) Compound was tested for the inhibition of locomotor activity (LMA)by administering Intraperitoneally in mouse.; format: functional; settings: ip
Mus musculus [13] = experiment: as §4; format: functional; settings: ip; remark: listed apart in the source
Summary of the method: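 Mice dosed ip, then tested immediately for 1 h in darkened cylindrical photobeam chambers. Percent inhibition of locomotor activity relative to vehicle-treated animals; ED50 derived from three to six doses, n = 6-18 animals/dose.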

D(1A) dopamine receptor [14] = biological target: T5, D(1A) dopamine receptor; format: cell membranes, Brain, Membrane
[15] = biological target: T3, 5-hydroxytryptamine receptor 1A; experiment: as §2; parameters: species or system Homo sapiens; summary of the method: as §3
Rattus norvegicus [16] = experiment: Percent reversal of the increase on DOPA levels in the striatum of GBL-treated rats at a dose of 10 mg/kg ip; format: functional; settings: route intraperitoneal

T1 sequence (P61169 whole entry): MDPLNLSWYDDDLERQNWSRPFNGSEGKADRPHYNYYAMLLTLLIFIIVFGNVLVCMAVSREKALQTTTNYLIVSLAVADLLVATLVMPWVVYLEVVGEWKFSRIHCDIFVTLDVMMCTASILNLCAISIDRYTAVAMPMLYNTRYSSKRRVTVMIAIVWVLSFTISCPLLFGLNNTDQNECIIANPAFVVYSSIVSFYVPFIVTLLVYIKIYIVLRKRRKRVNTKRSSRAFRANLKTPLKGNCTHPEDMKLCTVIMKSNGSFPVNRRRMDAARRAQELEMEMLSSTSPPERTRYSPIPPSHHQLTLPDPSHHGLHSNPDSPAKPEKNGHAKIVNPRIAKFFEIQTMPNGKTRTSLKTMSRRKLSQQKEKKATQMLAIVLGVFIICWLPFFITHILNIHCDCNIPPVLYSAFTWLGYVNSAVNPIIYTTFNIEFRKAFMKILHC
T2 sequence (P14416 whole entry): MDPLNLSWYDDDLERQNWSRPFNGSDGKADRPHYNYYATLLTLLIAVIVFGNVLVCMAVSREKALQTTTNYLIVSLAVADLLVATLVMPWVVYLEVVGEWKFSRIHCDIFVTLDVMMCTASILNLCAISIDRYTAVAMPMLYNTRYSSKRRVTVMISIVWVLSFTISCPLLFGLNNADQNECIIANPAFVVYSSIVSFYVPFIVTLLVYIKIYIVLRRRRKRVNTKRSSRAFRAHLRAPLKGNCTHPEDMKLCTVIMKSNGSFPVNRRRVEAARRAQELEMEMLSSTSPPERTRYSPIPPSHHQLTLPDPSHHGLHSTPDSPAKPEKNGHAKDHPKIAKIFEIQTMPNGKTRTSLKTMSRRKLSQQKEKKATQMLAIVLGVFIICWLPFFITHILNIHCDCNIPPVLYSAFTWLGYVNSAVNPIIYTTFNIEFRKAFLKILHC
D(3) dopamine receptor, sequence (P35462 whole entry): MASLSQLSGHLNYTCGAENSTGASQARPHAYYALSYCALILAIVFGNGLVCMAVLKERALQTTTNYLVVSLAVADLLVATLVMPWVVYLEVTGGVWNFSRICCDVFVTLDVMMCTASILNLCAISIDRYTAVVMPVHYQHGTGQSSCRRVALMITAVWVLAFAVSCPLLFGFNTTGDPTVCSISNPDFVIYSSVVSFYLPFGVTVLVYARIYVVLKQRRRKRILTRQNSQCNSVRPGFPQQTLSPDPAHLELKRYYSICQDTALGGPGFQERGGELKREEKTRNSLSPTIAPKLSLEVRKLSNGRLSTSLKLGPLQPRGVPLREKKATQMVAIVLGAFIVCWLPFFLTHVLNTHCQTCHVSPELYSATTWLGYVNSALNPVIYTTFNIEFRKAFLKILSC
T5 sequence (P18901 whole entry): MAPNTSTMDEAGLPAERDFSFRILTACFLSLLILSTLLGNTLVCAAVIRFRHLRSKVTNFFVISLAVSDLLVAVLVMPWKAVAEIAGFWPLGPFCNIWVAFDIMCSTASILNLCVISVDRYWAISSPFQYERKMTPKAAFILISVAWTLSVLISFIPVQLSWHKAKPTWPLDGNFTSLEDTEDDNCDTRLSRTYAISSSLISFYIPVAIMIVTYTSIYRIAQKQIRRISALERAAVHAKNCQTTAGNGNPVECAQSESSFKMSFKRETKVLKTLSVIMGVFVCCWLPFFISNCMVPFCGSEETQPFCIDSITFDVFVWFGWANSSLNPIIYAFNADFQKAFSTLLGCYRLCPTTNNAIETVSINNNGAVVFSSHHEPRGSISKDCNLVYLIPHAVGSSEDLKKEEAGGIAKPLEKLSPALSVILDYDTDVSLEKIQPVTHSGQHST

SMILES | ED50 (Monkey) [mg/kg] | Decrease (Rattus norvegicus [1]) [%] | Ki (D(2) dopamine receptor [6]) [nM] | Ki [7] [nM] | Ki (D(2) dopamine receptor [9]) [nM] | ED50 (Rattus norvegicus [11]) [mg/kg] | ED50 (Mus musculus [13]) [mg/kg] | further results
Nc1ccc(C#CCCN2CC=C(c3ccccc3)CC2)cc1 | 3.8 | 81 | 0.67 | 34.5 |  |  |  | Ki (D(2) dopamine receptor [2]): 48 nM; Max effect (D(2) dopamine receptor [3]): 49%; ED50 (Rattus norvegicus [4]): 2.7 mg/kg; Ki [5]: > 10000 nM; Ki (D(1A) dopamine receptor [8]): > 10000 nM; Ki (D(4) dopamine receptor): 228 nM
C(#Cc1ccncc1)CCN1CC=C(c2ccccc2)CC1 | 11.9 | 93 | 4.1 | 25.8 | 32 | 4.4 |  | Ki [5]: 593 nM; EC50 (D(2) dopamine receptor [10]): 1 nM; Ki (D(4) dopamine receptor): 570 nM; Ki (D(3) dopamine receptor): 6.5 nM
C(#Cc1ccc2[nH]ccc2c1)CCN1CC=C(c2ccccc2)CC1 |  |  |  |  | 193 | 5.2 |  | ED50 (Mus musculus [12]): 1.2 mg/kg
C(#Cc1cccnc1)CCN1CCN(c2ccccn2)CC1 |  |  |  |  |  | > 30 | 2.2 | 
C(#Cc1cnc2ccccc2c1)CCN1CC=C(c2ccccc2)CC1 |  |  |  |  | 30 |  |  | 
C(#Cc1cnc2ccccc2c1)CCCN1CC=C(c2ccccc2)CC1 |  |  |  |  |  | 18.6 |  | 
Nc1ccc(C#CCCN2CC=C(c3ccccc3)CC2)nc1 | 0.43 | 100 | 1.9 | 57.5 | 63 | 1.7 |  | Ki (D(1A) dopamine receptor [14]): > 10000 nM; Ki [5]: 69 nM; EC50 (D(2) dopamine receptor [10]): 1.3 nM; Ki (D(4) dopamine receptor): 371 nM; Ki (D(3) dopamine receptor): 2.6 nM
C(#Cc1ccccc1)CCN1CC=C(c2ccccc2)CC1 |  |  |  |  |  |  |  | Ki (D(2) dopamine receptor [2]): 284 nM; ED50 (Mus musculus [12]): 9.5 mg/kg; ED50 (Rattus norvegicus [4]): 20.5 mg/kg
C(#Cc1cccnc1)CCN1CC=C(c2cccs2)CC1 |  |  |  |  | 255 | 5 | 0.86 | 
Nc1cccc(C#CCCN2CC=C(c3ccccc3)CC2)c1 | 9.3 | 98 | 18 | 107 |  |  | 0.68 | Ki (D(2) dopamine receptor [2]): 87 nM; Max effect (D(2) dopamine receptor [3]): 75%; ED50 (Rattus norvegicus [4]): 5.6 mg/kg; Ki [15]: 1550 nM; Decrease (Rattus norvegicus [16]): 42%
C(#Cc1cncc2ccccc12)CCN1CC=C(c2ccccc2)CC1 |  |  |  |  | 73 | 3.8 |  | 
Fc1ccc(N2CCN(CCC#Cc3cccnc3)CC2)cc1 |  |  |  |  | 1670 | 4.3 | 4.7 | 
